Data from ChEMBL document CHEMBL3860039, “Structure-Activity Relationship and Signaling of New Chimeric CXCR4 Agonists” (J Med Chem, 2016).
pEC50, pIC50: −log10 of the molar value.

How the values were obtained:
Format in all cases: cell-based
[1] = molecular target: T1, C-X-C chemokine receptor type 4 (Homo sapiens, UniProt P61073); assay: Displacement of [125I]-CXCL12 from HA-tagged human recombinant CXCR4 expressed in HEK293 cells incubated for 1 hr by gamma-radiation counting analysis
[2] = molecular target: T1, C-X-C chemokine receptor type 4; assay: Agonist activity at HA-tagged human CXCR4 receptor expressed in HEK293 cells co-transfected with Galphai1-91-RlucII, Gbeta1, and GFP10-G-gamma1 incubated for 7 mins by Galpha1 protein activation-based BRET assay
Method in brief: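 HEK293 cells (3 × 10^6 per 100 mm dish) co-transfected via polyethylenimine with HA-hCXCR4 plus Gαi1-91-RlucII, Gβ1, GFP10-Gγ1; replated at 24 h, 100 000 cells/well. At 48 h, washed in HBSS/0.1% BSA, exposed to ligand 10−12 to 10−5 M for 7 min, then coelenterazine-400A 5 μM final; BRET2 515/400 nm ratio. EC50 (Gαi dissociation) and Emax from three experiments in triplicate.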

[3] = molecular target: T1, C-X-C chemokine receptor type 4; assay: Agonist activity at CXCR4 in human REH cells assessed as induction of chemotaxis incubated for 3 hrs by transwell migration assay
Method in brief: (§1)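 REH acute lymphoblastic B-cell leukaemia cells washed in RPMI; 100 000 cells in RPMI + 0.2% BSA seeded on top of 5 μm pore polycarbonate transwell, peptide dilutions in same medium in bottom chamber; 3 h, 37 °C, 5% CO2. Migrated cells in lower chamber counted by automated counter, expressed as % of seeded cells; peak = concentration giving maximal migration. Three experiments in triplicate.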

[4] = molecular target: T1, C-X-C chemokine receptor type 4; assay: Agonist activity at CXCR4 in human REH cells assessed as optimal concentration causing maximum induction of chemotaxis incubated for 3 hrs by transwell migration assay; method in brief: as §1

T1 sequence (P61073 whole entry): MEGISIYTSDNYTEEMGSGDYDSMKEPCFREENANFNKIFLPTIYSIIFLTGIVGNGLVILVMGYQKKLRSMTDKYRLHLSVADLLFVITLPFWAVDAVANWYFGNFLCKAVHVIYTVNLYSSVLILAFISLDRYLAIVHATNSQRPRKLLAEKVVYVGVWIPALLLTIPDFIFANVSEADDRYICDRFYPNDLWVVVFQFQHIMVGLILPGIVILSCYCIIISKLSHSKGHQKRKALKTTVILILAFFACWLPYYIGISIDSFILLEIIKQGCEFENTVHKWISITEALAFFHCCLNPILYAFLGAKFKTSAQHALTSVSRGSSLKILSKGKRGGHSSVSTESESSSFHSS

Row | SMILES | pIC50 [1] | pEC50 [2] | Emax [2] [%] | %max [3] [%] | Activity [4] [nM]
1 | CC(C)C[C@H](NC(=O)[C@H](CO)NC(=O)[C@H](Cc1ccc(C(=O)c2ccccc2)cc1)NC(=O)[C@@H]1CCCN1C(=O)[C@@H](N)CCCCN)C(=O)N[C@@H](CO)C(=O)N[C@@H](Cc1ccc(O)cc1)C(=O)NCCOCCOCCOCCC(=O)NCCCC[C@H](NC(=O)[C@@H]1CSSC[C@H](NC(=O)[C@H](Cc2ccc3ccccc3c2)NC(=O)[C@H](CCCNC(=N)N)NC(=O)[C@@H](N)CCCNC(=N)N)C(=O)N[C@@H](Cc2ccc(O)cc2)C(=O)N[C@@H](CCCNC(=N)N)C(=O)N[C@@H](CCCCN)C(=O)N[C@H](CCCCN)C(=O)N2CCC[C@H]2C(=O)N[C@@H](Cc2ccc(O)cc2)C(=O)N[C@@H](CCCNC(=N)N)C(=O)N[C@@H](CCCNC(=N)N)C(=O)N1)C(=O)O | 6.95 | 6.68 | 75 | 40 | 100
2 | CC(C)C[C@H](NC(=O)[C@H](CO)NC(=O)[C@H](Cc1cc2cccc3ccc4cccc1c4c32)NC(=O)[C@@H]1CCCN1C(=O)[C@@H](N)CCCCN)C(=O)N[C@@H](CO)C(=O)N[C@@H](Cc1ccc(O)cc1)C(=O)N[C@@H](CCCNC(=N)N)C(=O)N[C@@H](CO)C(=O)N[C@@H](C)C(=O)NCCCC[C@H](NC(=O)[C@@H]1CSSC[C@H](NC(=O)[C@H](Cc2ccc3ccccc3c2)NC(=O)[C@H](CCCNC(=N)N)NC(=O)[C@@H](N)CCCNC(=N)N)C(=O)N[C@@H](Cc2ccc(O)cc2)C(=O)N[C@@H](CCCNC(=N)N)C(=O)N[C@@H](CCCCN)C(=O)N[C@H](CCCCN)C(=O)N2CCC[C@H]2C(=O)N[C@@H](Cc2ccc(O)cc2)C(=O)N[C@@H](CCCNC(=N)N)C(=O)N[C@@H](CCCNC(=N)N)C(=O)N1)C(=O)O | 7.05 | 7.13 | 47 | 45 | 100
3 | CC(C)C[C@H](NC(=O)[C@H](CO)NC(=O)[C@@H](NC(=O)[C@@H]1CCCN1C(=O)[C@@H](N)CCCCN)C(C)(C)C)C(=O)N[C@@H](CO)C(=O)N[C@@H](Cc1ccc(O)cc1)C(=O)N[C@@H](CCCNC(=N)N)C(=O)N[C@@H](CO)C(=O)N[C@@H](C)C(=O)NCCCC[C@H](NC(=O)[C@@H]1CSSC[C@H](NC(=O)[C@H](Cc2ccc3ccccc3c2)NC(=O)[C@H](CCCNC(=N)N)NC(=O)[C@@H](N)CCCNC(=N)N)C(=O)N[C@@H](Cc2ccc(O)cc2)C(=O)N[C@@H](CCCNC(=N)N)C(=O)N[C@@H](CCCCN)C(=O)N[C@H](CCCCN)C(=O)N2CCC[C@H]2C(=O)N[C@@H](Cc2ccc(O)cc2)C(=O)N[C@@H](CCCNC(=N)N)C(=O)N[C@@H](CCCNC(=N)N)C(=O)N1)C(=O)O | 7.08 | 7.82 | 36 | 21 | 100
4 | CC(C)C[C@H](NC(=O)[C@H](CO)NC(=O)[C@@H](NC(=O)[C@@H]1CCCN1C(=O)[C@@H](N)CCCCN)C(C)C)C(=O)N[C@@H](CO)C(=O)N[C@@H](Cc1ccc(OCc2ccccc2)cc1)C(=O)N[C@@H](CCCNC(=N)N)C(=O)N[C@@H](CO)C(=O)N[C@@H](C)C(=O)NCCCC[C@H](NC(=O)[C@@H]1CSSC[C@H](NC(=O)[C@H](Cc2ccc3ccccc3c2)NC(=O)[C@H](CCCNC(=N)N)NC(=O)[C@@H](N)CCCNC(=N)N)C(=O)N[C@@H](Cc2ccc(O)cc2)C(=O)N[C@@H](CCCNC(=N)N)C(=O)N[C@@H](CCCCN)C(=O)N[C@H](CCCCN)C(=O)N2CCC[C@H]2C(=O)N[C@@H](Cc2ccc(O)cc2)C(=O)N[C@@H](CCCNC(=N)N)C(=O)N[C@@H](CCCNC(=N)N)C(=O)N1)C(=O)O | 6.99 | 6.86 | 79 | 76 | 100

Stronger by pIC50 [1], values ahead:

Row | pIC50 [1] | pEC50 [2] | Emax [2] [%] | %max [3] [%] | Activity [4] [nM] | SMILES
5 | 7.16 | 7.19 | 41 | 16 | 10 | CC(C)C[C@H](NC(=O)[C@H](CO)NC(=O)[C@@H](NC(=O)[C@@H]1CCCN1C(=O)[C@@H](N)CCCCN)C(C)C)C(=O)N[C@@H](CO)C(=O)N[C@@H](Cc1ccccc1)C(=O)N[C@@H](CCCNC(=N)N)C(=O)N[C@@H](CO)C(=O)N[C@@H](C)C(=O)NCCCC[C@H](NC(=O)[C@@H]1CSSC[C@H](NC(=O)[C@H](Cc2ccc3ccccc3c2)NC(=O)[C@H](CCCNC(=N)N)NC(=O)[C@@H](N)CCCNC(=N)N)C(=O)N[C@@H](Cc2ccc(O)cc2)C(=O)N[C@@H](CCCNC(=N)N)C(=O)N[C@@H](CCCCN)C(=O)N[C@H](CCCCN)C(=O)N2CCC[C@H]2C(=O)N[C@@H](Cc2ccc(O)cc2)C(=O)N[C@@H](CCCNC(=N)N)C(=O)N[C@@H](CCCNC(=N)N)C(=O)N1)C(=O)O
6 | 7.47 | 7.12 | 90 | 69 | 10 | CC(C)C[C@H](NC(=O)[C@H](CO)NC(=O)[C@@H](NC(=O)[C@@H]1CCCN1C(=O)[C@@H](N)CCCCN)C(C)C)C(=O)N[C@@H](CO)C(=O)N[C@@H](Cc1ccc(C(=O)c2ccccc2)cc1)C(=O)N[C@@H](CCCNC(=N)N)C(=O)N[C@@H](CO)C(=O)N[C@@H](C)C(=O)NCCCC[C@H](NC(=O)[C@@H]1CSSC[C@H](NC(=O)[C@H](Cc2ccc3ccccc3c2)NC(=O)[C@H](CCCNC(=N)N)NC(=O)[C@@H](N)CCCNC(=N)N)C(=O)N[C@@H](Cc2ccc(O)cc2)C(=O)N[C@@H](CCCNC(=N)N)C(=O)N[C@@H](CCCCN)C(=O)N[C@H](CCCCN)C(=O)N2CCC[C@H]2C(=O)N[C@@H](Cc2ccc(O)cc2)C(=O)N[C@@H](CCCNC(=N)N)C(=O)N[C@@H](CCCNC(=N)N)C(=O)N1)C(=O)O
7 | 7.23 | 7.28 | 75 | 72 | 10 | CC(C)C[C@H](NC(=O)[C@H](CO)NC(=O)[C@H](Cc1ccc(C(=O)c2ccccc2)cc1)NC(=O)[C@@H]1CCCN1C(=O)[C@@H](N)CCCCN)C(=O)N[C@@H](CO)C(=O)N[C@@H](Cc1ccc(O)cc1)C(=O)N[C@@H](CCCNC(=N)N)C(=O)N[C@@H](CO)C(=O)N[C@@H](C)C(=O)NCCCC[C@H](NC(=O)[C@@H]1CSSC[C@H](NC(=O)[C@H](Cc2ccc3ccccc3c2)NC(=O)[C@H](CCCNC(=N)N)NC(=O)[C@@H](N)CCCNC(=N)N)C(=O)N[C@@H](Cc2ccc(O)cc2)C(=O)N[C@@H](CCCNC(=N)N)C(=O)N[C@@H](CCCCN)C(=O)N[C@H](CCCCN)C(=O)N2CCC[C@H]2C(=O)N[C@@H](Cc2ccc(O)cc2)C(=O)N[C@@H](CCCNC(=N)N)C(=O)N[C@@H](CCCNC(=N)N)C(=O)N1)C(=O)O
8 | 7.25 | 7.04 | 50 | 30 | 10 | CC(C)C[C@H](NC(=O)[C@H](CO)NC(=O)[C@H](C)NC(=O)[C@@H]1CCCN1C(=O)[C@@H](N)CCCCN)C(=O)N[C@@H](CO)C(=O)N[C@@H](Cc1ccc(O)cc1)C(=O)N[C@@H](CCCNC(=N)N)C(=O)N[C@@H](CO)C(=O)N[C@@H](C)C(=O)NCCCC[C@H](NC(=O)[C@@H]1CSSC[C@H](NC(=O)[C@H](Cc2ccc3ccccc3c2)NC(=O)[C@H](CCCNC(=N)N)NC(=O)[C@@H](N)CCCNC(=N)N)C(=O)N[C@@H](Cc2ccc(O)cc2)C(=O)N[C@@H](CCCNC(=N)N)C(=O)N[C@@H](CCCCN)C(=O)N[C@H](CCCCN)C(=O)N2CCC[C@H]2C(=O)N[C@@H](Cc2ccc(O)cc2)C(=O)N[C@@H](CCCNC(=N)N)C(=O)N[C@@H](CCCNC(=N)N)C(=O)N1)C(=O)O
